# Test results: ChEMBL document CHEMBL1649395, “Synthesis and antibacterial activity of novel ketolides with 11,12-sulfur contained aryl alkyl side chains” (2011)
# What was measured:
# Assay type in all cases: functional
# [1] = system: Staphylococcus aureus; experiment: Antibacterial activity against methicillin-susceptible Staphylococcus aureus ATCC 29213 by broth microdilution method
# Method in brief: (§1)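 Strains were ATCC reference strains or clinical isolates from China's national antimicrobial resistance surveillance network (MOHNARIN). In vitro activity was measured by broth microdilution following NCCLS recommendations. Results are reported as minimum inhibitory concentration (MIC) in mg/L.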
# [2] = system: Haemophilus influenzae; experiment: Antibacterial activity against erythromycin-susceptible Haemophilus influenzae 07O114 by broth microdilution method; method in brief: as §1
# [3] = system: Streptococcus pyogenes; experiment: Antibacterial activity against erythromycin-susceptible Streptococcus pyogenes 07U084 by broth microdilution method; method in brief: as §1
# [4] = system: Streptococcus pneumoniae; experiment: Antibacterial activity against erythromycin-susceptible Streptococcus pneumoniae 07H252 by broth microdilution method; method in brief: as §1
# [5] = system: Streptococcus pyogenes; experiment: Antibacterial activity against erythromycin-resistant Streptococcus pyogenes 03-233 by broth microdilution method
# Method in brief: (§2)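 Clinical isolates were supplied by China's Ministry of Health National Antimicrobial Resistance Investigation Net (MOHNARIN). Activity was reported as minimum inhibitory concentration (MIC), determined by broth microdilution following NCCLS recommendations.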
# [6] = system: Staphylococcus epidermidis; experiment: Antibacterial activity against methicillin-resistant Staphylococcus epidermidis 07A066 by broth microdilution method; method in brief: as §2
# [7] = system: Staphylococcus epidermidis; experiment: Antibacterial activity against methicillin-resistant Staphylococcus epidermidis 07R066 by broth microdilution method; method in brief: as §2
# [8] = system: Haemophilus influenzae; experiment: Antibacterial activity against erythromycin-susceptible Haemophilus influenzae ATCC 49247 by broth microdilution method; method in brief: as §1
# [9] = system: Staphylococcus epidermidis; experiment: Antibacterial activity against methicillin-susceptible Staphylococcus epidermidis 07C134 by broth microdilution method; method in brief: as §2
# [10] = system: Staphylococcus aureus; experiment: Antibacterial activity against methicillin-susceptible Staphylococcus aureus ANS46 by broth microdilution method; method in brief: as §1
# [11] = system: Streptococcus pneumoniae; experiment: Antibacterial activity against erythromycin-resistant Streptococcus pneumoniae 07D201 by broth microdilution method; method in brief: as §2
# [12] = system: Haemophilus influenzae; experiment: Antibacterial activity against erythromycin-susceptible Haemophilus influenzae 07O339 by broth microdilution method; method in brief: as §1
# [13] = system: Staphylococcus epidermidis; experiment: Antibacterial activity against methicillin-susceptible Staphylococcus epidermidis 07T202 by broth microdilution method; method in brief: as §1
# [14] = system: Haemophilus influenzae; experiment: Antibacterial activity against erythromycin-susceptible Haemophilus influenzae 07O394 by broth microdilution method; method in brief: as §1
# [15] = system: Streptococcus pyogenes; experiment: Antibacterial activity against erythromycin-susceptible Streptococcus pyogenes 07U086 by broth microdilution method; method in brief: as §1
# [16] = system: Streptococcus pneumoniae; experiment: Antibacterial activity against erythromycin-resistant Streptococcus pneumoniae 07P390 by broth microdilution method; method in brief: as §2
# [17] = system: Streptococcus pneumoniae; experiment: Antibacterial activity against erythromycin-susceptible Streptococcus pneumoniae ATCC 49619 by broth microdilution method; method in brief: as §1
# [18] = system: Streptococcus pyogenes; experiment: Antibacterial activity against erythromycin-resistant Streptococcus pyogenes 01-533 by broth microdilution method; method in brief: as §2
smiles,measurement,setting,value
CC[C@H]1OC(=O)[C@H](C)C(=O)[C@H](C)[C@@H](O[C@@H]2O[C@H](C)C[C@H](N(C)C)[C@H]2O)[C@@](C)(OC)C[C@@H](C)C(=O)[C@H](C)[C@H]2N(CCCSc3nc(-c4ccccc4)cs3)C(=O)O[C@]12C,MIC,[1],0.5 µg/mL
same,MIC,[2],32 µg/mL
same,MIC,[3],0.25 µg/mL
same,MIC,[4],0.5 µg/mL
same,MIC,[5],32 µg/mL
same,MIC,[6],0.5 µg/mL
same,MIC,[7],0.5 µg/mL
same,MIC,[8],16 µg/mL
same,MIC,[9],0.5 µg/mL
same,MIC,[10],32 µg/mL
same,MIC,[11],8 µg/mL
same,MIC,[12],32 µg/mL
same,MIC,[13],32 µg/mL
same,MIC,[14],32 µg/mL
same,MIC,[15],0.25 µg/mL
same,MIC,[16],0.25 µg/mL
same,MIC,[17],0.25 µg/mL
same,MIC,[18],1 µg/mL
CC[C@H]1OC(=O)[C@H](C)C(=O)[C@H](C)[C@@H](O[C@@H]2O[C@H](C)C[C@H](N(C)C)[C@H]2O)[C@@](C)(OC)C[C@@H](C)C(=O)[C@H](C)[C@H]2N(CCCSc3nc4cc(OC)ccc4s3)C(=O)O[C@]12C,MIC,[1],0.5 µg/mL
same,MIC,[2],16 µg/mL
same,MIC,[3],0.062 µg/mL
same,MIC,[6],0.5 µg/mL
same,MIC,[7],0.25 µg/mL
same,MIC,[8],16 µg/mL
same,MIC,[9],0.25 µg/mL
same,MIC,[10],> 16 µg/mL
same,MIC,[12],16 µg/mL
same,MIC,[13],16 µg/mL
same,MIC,[14],16 µg/mL
same,MIC,[15],0.062 µg/mL
same,MIC,[17],0.125 µg/mL
CC[C@H]1OC(=O)[C@H](C)C(=O)[C@H](C)[C@@H](O[C@@H]2O[C@H](C)C[C@H](N(C)C)[C@H]2O)[C@@](C)(OC)C[C@@H](C)C(=O)[C@H](C)[C@H]2N(CCCSc3nc4ccccc4[nH]3)C(=O)O[C@]12C,MIC,[1],0.125 µg/mL
same,MIC,[2],2 µg/mL
same,MIC,[3],0.016 µg/mL
same,MIC,[6],0.125 µg/mL
same,MIC,[7],0.062 µg/mL
same,MIC,[8],4 µg/mL
same,MIC,[9],0.062 µg/mL
same,MIC,[10],> 16 µg/mL
same,MIC,[12],2 µg/mL
same,MIC,[13],> 16 µg/mL
same,MIC,[14],2 µg/mL
same,MIC,[15],0.016 µg/mL
same,MIC,[17],0.016 µg/mL
CC[C@H]1OC(=O)[C@H](C)C(=O)[C@H](C)[C@@H](O[C@@H]2O[C@H](C)C[C@H](N(C)C)[C@H]2O)[C@@](C)(OC)C[C@@H](C)C(=O)/C(C)=C/[C@]1(C)OC(=O)NCCCSc1nc2cc([N+](=O)[O-])ccc2[nH]1,MIC,[1],1 µg/mL
same,MIC,[2],16 µg/mL
same,MIC,[3],0.125 µg/mL
same,MIC,[6],1 µg/mL
same,MIC,[7],1 µg/mL
same,MIC,[8],16 µg/mL
same,MIC,[9],1 µg/mL
same,MIC,[10],> 16 µg/mL
same,MIC,[12],> 16 µg/mL
same,MIC,[13],> 16 µg/mL
same,MIC,[14],> 16 µg/mL
same,MIC,[15],0.125 µg/mL
same,MIC,[17],0.125 µg/mL
CC[C@H]1OC(=O)[C@H](C)C(=O)[C@H](C)[C@@H](O[C@@H]2O[C@H](C)C[C@H](N(C)C)[C@H]2O)[C@@](C)(OC)C[C@@H](C)C(=O)[C@H](C)[C@H]2N(CCCSc3nc(-c4ccccc4)c(-c4ccccc4)o3)C(=O)O[C@]12C,MIC,[1],4 µg/mL
same,MIC,[2],> 16 µg/mL
same,MIC,[3],0.5 µg/mL
same,MIC,[6],2 µg/mL
same,MIC,[7],4 µg/mL
same,MIC,[8],> 16 µg/mL
same,MIC,[9],4 µg/mL
same,MIC,[10],> 16 µg/mL
same,MIC,[12],> 16 µg/mL
same,MIC,[13],> 16 µg/mL
same,MIC,[14],> 16 µg/mL
same,MIC,[15],0.5 µg/mL
same,MIC,[17],1 µg/mL
CCCc1cnc(SCCCN2C(=O)O[C@]3(C)[C@@H](CC)OC(=O)[C@H](C)C(=O)[C@H](C)[C@@H](O[C@@H]4O[C@H](C)C[C@H](N(C)C)[C@H]4O)[C@@](C)(OC)C[C@@H](C)C(=O)[C@H](C)[C@@H]23)nc1,MIC,[1],0.5 µg/mL
same,MIC,[2],16 µg/mL
same,MIC,[3],0.125 µg/mL
same,MIC,[6],1 µg/mL
same,MIC,[7],0.5 µg/mL
same,MIC,[8],16 µg/mL
same,MIC,[9],0.5 µg/mL
same,MIC,[10],> 16 µg/mL
same,MIC,[12],16 µg/mL
same,MIC,[13],> 16 µg/mL
same,MIC,[14],16 µg/mL
same,MIC,[15],0.125 µg/mL
same,MIC,[17],0.125 µg/mL
